Test results: ChEMBL document CHEMBL2385076, “Discovery of 2-((1H-benzo[d]imidazol-1-yl)methyl)-4H-pyrido[1,2-a]pyrimidin-4-ones as novel PKM2 activators” (Bioorg Med Chem Lett, 2013)
Converted amounts (≈) assume the structure as drawn. The source made the active and inactive calls. No cut-off for these calls is given here.

Tests used:
[1] = biological target: D(1A) dopamine receptor (Homo sapiens) (UniProt P21728); experiment: Binding affinity to human dopamine D1 receptor by radioligand binding assay
Summary of the method: (§1)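 CEREP panel binding measured by displacement of an antagonist radioligand.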

[2] = biological target: Hepatocyte growth factor receptor (Homo sapiens) (UniProt P08581); experiment: Inhibition of cMet (unknown origin)
[3] = biological target: Serine/threonine-protein kinase PAK 4 (Homo sapiens) (UniProt O96013); experiment: Inhibition of PAK4 (unknown origin)
Chain of Serine/threonine-protein kinase PAK 4 (Homo sapiens) (O96013 whole entry, looked up): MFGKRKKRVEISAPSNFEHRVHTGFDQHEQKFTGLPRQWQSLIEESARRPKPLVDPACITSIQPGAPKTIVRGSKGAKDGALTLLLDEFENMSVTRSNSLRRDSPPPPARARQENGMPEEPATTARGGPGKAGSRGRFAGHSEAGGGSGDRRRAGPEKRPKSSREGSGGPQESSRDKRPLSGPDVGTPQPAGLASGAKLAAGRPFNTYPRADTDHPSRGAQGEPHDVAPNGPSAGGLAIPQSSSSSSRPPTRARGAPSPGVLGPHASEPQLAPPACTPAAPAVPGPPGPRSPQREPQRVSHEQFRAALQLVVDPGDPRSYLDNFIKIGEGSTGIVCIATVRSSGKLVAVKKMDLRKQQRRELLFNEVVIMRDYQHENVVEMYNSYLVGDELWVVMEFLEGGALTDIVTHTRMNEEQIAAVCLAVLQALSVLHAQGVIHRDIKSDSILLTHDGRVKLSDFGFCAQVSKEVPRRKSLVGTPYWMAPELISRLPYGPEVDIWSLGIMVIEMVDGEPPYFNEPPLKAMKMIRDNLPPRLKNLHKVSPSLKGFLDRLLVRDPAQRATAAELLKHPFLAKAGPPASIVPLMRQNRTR

Salmonella typhimurium = experiment: Genotoxicity in Salmonella typhimurium by Ames test; type: toxicity, organism-based; details: salmonella enterica subsp. enterica serovar typhimurium
[4] = biological target: MAP kinase-activated protein kinase 2 (Homo sapiens) (UniProt P49137); experiment: Inhibition of MAPKAPK2 (unknown origin)
[5] = biological target: Serine/threonine-protein kinase mTOR (Homo sapiens) (UniProt P42345); experiment: Inhibition of mTOR (unknown origin)
[6] = biological target: Tyrosine-protein kinase JAK3 (Homo sapiens) (UniProt P52333); experiment: Inhibition of JAK3 (unknown origin)
Chain of Tyrosine-protein kinase JAK3 (Homo sapiens) (P52333 whole entry): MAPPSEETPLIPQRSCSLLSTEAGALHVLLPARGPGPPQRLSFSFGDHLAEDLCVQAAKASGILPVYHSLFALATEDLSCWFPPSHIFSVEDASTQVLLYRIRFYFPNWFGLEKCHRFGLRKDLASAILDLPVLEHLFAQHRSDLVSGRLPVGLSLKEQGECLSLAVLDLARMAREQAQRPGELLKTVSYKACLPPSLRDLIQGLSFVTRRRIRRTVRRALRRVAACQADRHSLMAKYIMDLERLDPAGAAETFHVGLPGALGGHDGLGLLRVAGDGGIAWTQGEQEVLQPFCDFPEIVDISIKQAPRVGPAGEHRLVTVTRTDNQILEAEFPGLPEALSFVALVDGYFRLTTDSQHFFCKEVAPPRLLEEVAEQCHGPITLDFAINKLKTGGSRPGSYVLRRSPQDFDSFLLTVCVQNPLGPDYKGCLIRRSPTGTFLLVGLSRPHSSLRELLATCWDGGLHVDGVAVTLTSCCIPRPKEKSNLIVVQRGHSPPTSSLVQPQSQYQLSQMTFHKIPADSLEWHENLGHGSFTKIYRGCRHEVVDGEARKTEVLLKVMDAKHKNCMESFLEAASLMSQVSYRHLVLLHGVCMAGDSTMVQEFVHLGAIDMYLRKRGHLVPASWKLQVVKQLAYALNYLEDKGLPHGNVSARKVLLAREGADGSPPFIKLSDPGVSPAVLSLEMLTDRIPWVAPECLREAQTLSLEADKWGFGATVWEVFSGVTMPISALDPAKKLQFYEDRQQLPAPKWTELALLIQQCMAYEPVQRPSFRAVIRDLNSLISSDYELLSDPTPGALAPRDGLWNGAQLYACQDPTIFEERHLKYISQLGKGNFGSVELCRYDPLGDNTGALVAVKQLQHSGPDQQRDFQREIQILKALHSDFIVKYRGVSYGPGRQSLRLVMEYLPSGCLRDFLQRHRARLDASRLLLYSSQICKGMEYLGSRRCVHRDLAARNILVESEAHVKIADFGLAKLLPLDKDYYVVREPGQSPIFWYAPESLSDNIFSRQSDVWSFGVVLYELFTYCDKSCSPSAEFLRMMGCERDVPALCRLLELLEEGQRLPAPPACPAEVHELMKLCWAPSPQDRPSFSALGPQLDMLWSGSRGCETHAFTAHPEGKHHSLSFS

[7] = biological target: cAMP-dependent protein kinase catalytic subunit alpha (Homo sapiens) (UniProt P17612); experiment: Inhibition of PRKACA (unknown origin)
[8] = biological target: cGMP-inhibited 3',5'-cyclic phosphodiesterase 3B (Homo sapiens) (UniProt Q13370); experiment: Binding affinity to human PDE3B
[9] = biological target: Serine/threonine-protein kinase 26 (Homo sapiens) (UniProt Q9P289); experiment: Inhibition of MST4 (unknown origin)
[10] = biological target: Fibroblast growth factor receptor 1 (Homo sapiens) (UniProt P11362); experiment: Inhibition of FGFR1 (unknown origin)
[11] = biological target: Serine/threonine-protein kinase 3 (Homo sapiens) (UniProt Q13188); experiment: Inhibition of STK3 (unknown origin)
[12] = biological target: Tyrosine-protein kinase Lck (Homo sapiens) (UniProt P06239); experiment: Inhibition of LCK (unknown origin)
[13] = biological target: Serine/threonine-protein kinase Chk2 (Homo sapiens) (UniProt O96017); experiment: Inhibition of CHEK2 (unknown origin)
Chain of Serine/threonine-protein kinase Chk2 (Homo sapiens) (O96017 whole entry): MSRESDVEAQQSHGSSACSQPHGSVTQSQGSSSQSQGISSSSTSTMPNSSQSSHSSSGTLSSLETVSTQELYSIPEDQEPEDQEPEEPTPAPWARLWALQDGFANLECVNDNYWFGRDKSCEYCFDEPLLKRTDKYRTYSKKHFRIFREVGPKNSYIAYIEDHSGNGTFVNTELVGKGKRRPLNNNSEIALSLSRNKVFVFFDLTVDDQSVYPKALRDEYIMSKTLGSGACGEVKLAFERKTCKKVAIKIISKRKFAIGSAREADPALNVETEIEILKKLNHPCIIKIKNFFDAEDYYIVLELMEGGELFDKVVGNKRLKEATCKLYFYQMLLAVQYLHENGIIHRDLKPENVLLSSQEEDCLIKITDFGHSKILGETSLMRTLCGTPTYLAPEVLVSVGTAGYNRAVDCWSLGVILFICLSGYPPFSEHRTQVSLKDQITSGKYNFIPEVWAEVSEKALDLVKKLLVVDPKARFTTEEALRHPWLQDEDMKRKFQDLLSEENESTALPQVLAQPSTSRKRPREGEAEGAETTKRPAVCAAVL

[14] = biological target: Casein kinase II subunit alpha' (Homo sapiens) (UniProt P19784); experiment: Inhibition of CSNK2A2 (unknown origin)
Pyruvate kinase PKM [15] = biological target: T1, Pyruvate kinase PKM (Homo sapiens, UniProt P14618); experiment: Activation of PKM2 in human Huh7 cells assessed as formation of enzyme tetramers; type: cell-based; details: Huh-7
T1 sequence (P14618 2-531 limits assumed): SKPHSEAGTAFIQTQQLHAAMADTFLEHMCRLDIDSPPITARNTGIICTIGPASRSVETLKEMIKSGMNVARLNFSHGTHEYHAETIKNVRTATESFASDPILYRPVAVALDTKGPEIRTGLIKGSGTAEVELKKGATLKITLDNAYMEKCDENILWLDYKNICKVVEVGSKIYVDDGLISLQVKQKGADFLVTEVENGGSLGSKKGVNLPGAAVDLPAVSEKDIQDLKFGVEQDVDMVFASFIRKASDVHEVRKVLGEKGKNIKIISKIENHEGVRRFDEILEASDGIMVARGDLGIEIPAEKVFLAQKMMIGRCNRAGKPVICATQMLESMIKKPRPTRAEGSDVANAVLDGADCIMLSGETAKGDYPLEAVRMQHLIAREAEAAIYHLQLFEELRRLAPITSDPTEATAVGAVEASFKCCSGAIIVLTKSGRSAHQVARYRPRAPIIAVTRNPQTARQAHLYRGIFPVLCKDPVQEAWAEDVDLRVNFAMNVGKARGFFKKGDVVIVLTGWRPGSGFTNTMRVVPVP

[16] = biological target: Sodium-dependent noradrenaline transporter (Homo sapiens) (UniProt P23975); experiment: Binding affinity to human norepinephrine transporter by radioligand binding assay; summary of the method: as §1
[17] = biological target: MAP kinase p38 (Homo sapiens) (UniProt O15264+Q15759+Q16539+P53778); experiment: Inhibition of p38 (unknown origin); type: protein assay
[18] = Intrinsic clearance in human liver microsomes; type: ADME, Microsome; details: read-out: CLH
Pyruvate kinase PKM [19] = biological target: T1, Pyruvate kinase PKM; experiment: Activation of human PKM2 assessed as production of ATP at infinite concentration after 10 mins by lactate dehydrogenase-coupled enzyme assay relative to FBP
Summary of the method: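 Coupled to lactate dehydrogenase, NADH loss read as the drop in absorbance at 340 nm. Reaction: 2nM human PKM2 (cleaved N-term his, 1-531), 2 mM PEP, 0.35 mM NADH, 4 units/mL LDH in 50 mM Tris pH 7.5 with KCl and 5 mM MgCl2. Compound preincubated 10 minutes at 32 °C, then 0.5mM ADP starts the reaction. Duplicates; 10-point curves; asymptote max = % activation at infinite concentration.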

[20] = biological target: Vascular endothelial growth factor receptor 2 (Homo sapiens) (UniProt P35968); experiment: Inhibition of KDR (unknown origin)
[21] = biological target: Angiopoietin-1 receptor (Homo sapiens) (UniProt Q02763); experiment: Inhibition of Tie2 (unknown origin)
Chain of Angiopoietin-1 receptor (Homo sapiens) (Q02763 whole entry): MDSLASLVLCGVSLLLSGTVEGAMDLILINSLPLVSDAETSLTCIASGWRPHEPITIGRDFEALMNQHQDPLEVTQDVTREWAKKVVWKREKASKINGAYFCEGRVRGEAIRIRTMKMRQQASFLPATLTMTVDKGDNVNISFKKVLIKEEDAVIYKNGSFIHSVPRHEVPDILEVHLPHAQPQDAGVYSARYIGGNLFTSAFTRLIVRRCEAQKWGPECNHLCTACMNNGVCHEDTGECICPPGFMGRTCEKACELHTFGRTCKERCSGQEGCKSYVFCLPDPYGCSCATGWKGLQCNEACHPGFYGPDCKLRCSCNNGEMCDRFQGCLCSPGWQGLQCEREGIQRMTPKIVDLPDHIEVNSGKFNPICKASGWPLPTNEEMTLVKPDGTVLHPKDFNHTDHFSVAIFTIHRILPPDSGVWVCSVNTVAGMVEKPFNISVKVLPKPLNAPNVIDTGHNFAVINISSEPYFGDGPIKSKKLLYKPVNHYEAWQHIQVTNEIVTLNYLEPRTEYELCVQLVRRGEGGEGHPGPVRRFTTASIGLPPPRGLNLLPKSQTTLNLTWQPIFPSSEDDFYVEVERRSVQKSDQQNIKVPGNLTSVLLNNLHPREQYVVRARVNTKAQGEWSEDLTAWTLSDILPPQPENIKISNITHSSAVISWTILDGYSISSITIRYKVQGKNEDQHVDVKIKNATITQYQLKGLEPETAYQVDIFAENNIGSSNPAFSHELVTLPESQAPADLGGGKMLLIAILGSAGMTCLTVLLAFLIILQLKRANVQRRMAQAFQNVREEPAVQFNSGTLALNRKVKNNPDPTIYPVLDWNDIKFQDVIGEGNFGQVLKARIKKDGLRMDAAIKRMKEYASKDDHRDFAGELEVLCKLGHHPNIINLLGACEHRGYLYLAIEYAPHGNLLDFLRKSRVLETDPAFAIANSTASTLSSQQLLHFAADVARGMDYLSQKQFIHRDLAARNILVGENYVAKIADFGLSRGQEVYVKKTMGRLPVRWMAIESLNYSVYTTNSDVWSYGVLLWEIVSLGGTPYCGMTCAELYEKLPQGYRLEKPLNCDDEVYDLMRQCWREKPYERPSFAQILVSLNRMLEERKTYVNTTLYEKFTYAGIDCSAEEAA

HT-29 = experiment: Antiproliferative activity against human HT-29 cells at 10 uM after 5 days; type: functional; details: HT-29, 120 h
Summary of the method: (§2)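 Cells plated in Optimem-GlutaMax medium and cultured overnight before exposure to 10 µM compound. Viability measured with CytoTox-Glo after 5 days of treatment.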

[22] = biological target: Epidermal growth factor receptor (Homo sapiens) (UniProt P00533); experiment: Inhibition of EGFR (unknown origin)
[23] = biological target: Protein kinase C beta type (Homo sapiens) (UniProt P05771); experiment: Inhibition of PRKCB2 (unknown origin)
[24] = biological target: Phosphatidylinositol 4-phosphate 3-kinase C2 domain-containing subunit alpha (Homo sapiens) (UniProt O00443); experiment: Inhibition of PIK3C2A (unknown origin)
[25] = biological target: Serine/threonine-protein kinase Chk1 (Homo sapiens) (UniProt O14757); experiment: Inhibition of CHEK1 (unknown origin)
[26] = biological target: Sodium-dependent serotonin transporter (Homo sapiens) (UniProt P31645); experiment: Binding affinity to human 5-HT transporter by radioligand binding assay; summary of the method: as §1
[27] = biological target: Glycogen synthase kinase-3 beta (Homo sapiens) (UniProt P49841); experiment: Inhibition of GSK3B (unknown origin)
Chain of Glycogen synthase kinase-3 beta (Homo sapiens) (P49841 whole entry, looked up): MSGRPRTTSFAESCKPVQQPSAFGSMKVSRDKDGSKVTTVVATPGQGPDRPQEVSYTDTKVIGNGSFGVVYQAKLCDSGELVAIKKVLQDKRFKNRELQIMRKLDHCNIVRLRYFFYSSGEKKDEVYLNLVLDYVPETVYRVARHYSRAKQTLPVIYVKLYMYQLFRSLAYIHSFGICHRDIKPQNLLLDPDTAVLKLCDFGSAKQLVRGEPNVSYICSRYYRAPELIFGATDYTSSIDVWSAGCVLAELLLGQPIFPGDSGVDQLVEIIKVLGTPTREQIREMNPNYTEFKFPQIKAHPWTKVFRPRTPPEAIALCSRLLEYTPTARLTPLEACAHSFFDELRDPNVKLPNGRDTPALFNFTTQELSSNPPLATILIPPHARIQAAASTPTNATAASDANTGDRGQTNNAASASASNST

JHH2 = experiment: Antiproliferative activity against human JHH2 cells at 10 uM after 5 days; type: functional, cell-based; summary of the method: as §2
Pyruvate kinase PKM [28] = biological target: T1, Pyruvate kinase PKM; experiment: Activation of PKM2 in human Snu182 cells assessed as oxygen consumption rate at 10 uM after 18 hrs; type: cell-based
Summary of the method: (§3)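 Snu182 cells seeded at 12k/well in RPMI with 10% FBS and 2 mM glutamine, cultured overnight, then given 10 µM compound for 18 h at 37°C, 5% CO2. Medium switched to XF DMEM with 5 mM glucose plus 10 µM compound; OCR and ECAR measured on a Seahorse XF96 analyzer.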

[29] = biological target: Muscarinic acetylcholine receptor M1 (Homo sapiens) (UniProt P11229); experiment: Binding affinity to human muscarinic M1 receptor by radioligand binding assay; summary of the method: as §1
[30] = biological target: Proto-oncogene tyrosine-protein kinase Src (Homo sapiens) (UniProt P12931); experiment: Inhibition of SRC (unknown origin)
[31] = biological target: Beta-2 adrenergic receptor (Homo sapiens) (UniProt P07550); experiment: Binding affinity to human beta-2 adrenergic receptor by radioligand binding assay
Summary of the method: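 CEREP panel binding measured by displacement of an agonist radioligand.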

[32] = biological target: Mitogen-activated protein kinase 1 (Homo sapiens) (UniProt P28482); experiment: Inhibition of MAPK1 (unknown origin)
Chain of Mitogen-activated protein kinase 1 (Homo sapiens) (P28482 whole entry): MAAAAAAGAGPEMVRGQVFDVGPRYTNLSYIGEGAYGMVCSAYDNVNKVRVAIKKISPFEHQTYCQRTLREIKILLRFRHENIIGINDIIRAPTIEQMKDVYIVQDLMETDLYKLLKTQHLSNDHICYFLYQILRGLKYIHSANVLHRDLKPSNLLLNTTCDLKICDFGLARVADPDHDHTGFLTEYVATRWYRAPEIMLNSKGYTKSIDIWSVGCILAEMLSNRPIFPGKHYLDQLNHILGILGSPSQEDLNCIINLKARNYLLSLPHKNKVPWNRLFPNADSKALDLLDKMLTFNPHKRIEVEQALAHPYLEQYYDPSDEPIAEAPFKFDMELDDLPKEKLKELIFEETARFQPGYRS

[33] = biological target: Tyrosine-protein kinase BTK (Homo sapiens) (UniProt Q06187); experiment: Inhibition of BTK (unknown origin)
[34] = Passive permeability from apical to basolateral side of dog RRCK cells; type: ADME, cell-based, Canis lupus familiaris, MDCKII-LE; details: MDCK, read-out: permeability
[35] = biological target: Serine/threonine-protein kinase pim-2 (Homo sapiens) (UniProt Q9P1W9); experiment: Inhibition of PIM2 (unknown origin)
[36] = biological target: Histamine H1 receptor (Homo sapiens) (UniProt P35367); experiment: Binding affinity to human histamine H1 receptor by radioligand binding assay; summary of the method: as §1
Pyruvate kinase PKM [37] = biological target: T1, Pyruvate kinase PKM; experiment: Activation of PKM2 in human Snu182 cells assessed as extracellular acidification rate at 10 uM after 18 hrs; type: cell-based; summary of the method: as §3
[38] = biological target: Casein kinase I isoform alpha (Homo sapiens) (UniProt P48729); experiment: Inhibition of CSNK1A1 (unknown origin)
Chain of Casein kinase I isoform alpha (Homo sapiens) (P48729 whole entry, looked up, canonical isoform): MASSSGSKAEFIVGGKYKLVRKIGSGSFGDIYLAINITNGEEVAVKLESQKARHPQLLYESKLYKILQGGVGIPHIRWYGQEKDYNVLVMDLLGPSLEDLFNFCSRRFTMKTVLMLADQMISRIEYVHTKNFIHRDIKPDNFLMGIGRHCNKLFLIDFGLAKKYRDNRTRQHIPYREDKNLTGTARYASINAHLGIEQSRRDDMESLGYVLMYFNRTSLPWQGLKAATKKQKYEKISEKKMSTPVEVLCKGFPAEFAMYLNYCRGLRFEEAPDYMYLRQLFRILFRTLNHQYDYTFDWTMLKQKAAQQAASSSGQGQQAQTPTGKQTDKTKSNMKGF

[39] = Kinetic solubility of the compound at pH 7.4; type: physicochemical; details: buffer, read-out: Kinetic_solubility

Activity [1]: inactive
inhibition [2]: inactive
inhibition [3]: inactive
inhibition [4]: inactive
inhibition [5]: inactive
inhibition [6]: inactive
inhibition [7]: inactive
Activity [8]: inactive
inhibition [9]: inactive
inhibition [10]: inactive
inhibition [11]: inactive
inhibition [12]: inactive
inhibition [13]: inactive
inhibition [14]: inactive
Activity (Pyruvate kinase PKM [15]): Active
Activity [16]: inactive
inhibition [17]: inactive
microsomal CLint [18]: < 8 µL/min/mg
max activation (Pyruvate kinase PKM [19]): 198%
inhibition [20]: inactive
inhibition [21]: inactive
inhibition [22]: inactive
inhibition [23]: inactive
inhibition [24]: inactive
inhibition [25]: inactive
Activity [26]: inactive
inhibition [27]: inactive
Activity (Pyruvate kinase PKM [28]): 101%
Activity [29]: inactive
inhibition [30]: inactive
Activity [31]: inactive
inhibition [32]: inactive
inhibition [33]: inactive
Papp A→B [34]: 20.5 ×10⁻⁶ cm/s
inhibition [35]: inactive
Activity [36]: inactive
Activity (Pyruvate kinase PKM [37]): 109%
inhibition [38]: inactive
solubility kinetic [39]: 178 µM (≈ 51.7 µg/mL)
Structure (SMILES): Cc1cccc2nc(Cn3cnc4ccccc43)cc(=O)n12
Activity (Salmonella typhimurium): Non-toxic
inhibition at 10 µM (HT-29): 2.83%
Activity (JHH2): inactive
